In the EternaBench riboswitch data:

Tested on: MS2 coat protein
Test: apparent Kd, MS2 coat protein; higher = weaker binding; RNA-MaP array; FMN 200 µM where present
Outline: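 Designs were transcribed by stalled E. coli RNA polymerase on Illumina sequencing-chip clusters. They were titrated with SNAP-549-labelled MS2 coat protein from 0.7 or 1.5 nM, doubling to 3 µM, without and then with constant ligand. Buffer: 100 mM Tris-HCl pH 7.5, 80 mM KCl, 4 mM MgCl2, BSA, DTT, yeast tRNA, Tween-20. Green signal was normalised to red-channel RNA signal and control-cluster median Fmax. Apparent Kd is the median of filtered per-cluster binding-curve fits.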

[1] = designed as: OFF switch for flavin mononucleotide, no ligand
[2] = ligand present: flavin mononucleotide, designed as: OFF switch for flavin mononucleotide
[3] = designed as: ON switch for flavin mononucleotide, no ligand
[4] = ligand present: flavin mononucleotide, designed as: ON switch for flavin mononucleotide

Sequence | apparent Kd [1] | apparent Kd [2] | apparent Kd [3] | apparent Kd [4]
AGCCAAAUAGGAUAUGCCCGGGAUAACAUGAGGAUCACCCAUGUGACCGAUUCAUGUCCUGCAGAAGGAUUUGGGA | 13.2 nM | 24.4 nM |  | 
UAAGCGCAGGAGAAGGGCACUGGACGCUCGCUACAUGAGGAUCACCCAUGUGCAGGAUAUCCGGCGCCACCCGCAAACUCGGUG | 15.8 nM | 72.1 nM |  | 
UGGACUGGGCAGAAGGGACAUGAGGAUCACCCAUGUCUUGGGCUACUUCAGUCAGGAUAUGCCCAAUAAAUAUCCGUGCAUCAA | 13.3 nM | 67.1 nM |  | 
UUAAUUAUACAAGGAUAUCUAUUGUUGUUUCGACUUACAUGAGGAUCACCCAUGUUAAUAUGUUUAGAGAAGGUGUAUUUUCAG |  |  | 55.1 nM | 35.8 nM
AGUGUCAUCGAGAAGGCCUCAACAUGAGGAUCACCCAUGUUGCAAAAUGGGAGGAUAUCGAUGAUACAGCUACGUUUCGUAGCA |  |  | 15.3 nM | 5.21 nM
GCUUGUGAAGGAUAUACUGGCGACAUGCGCUCGACACGCGCACAUGAGGAUCACCCAUGUAGAAGGUCAAACAU | 20.9 nM | 21.3 nM |  | 
UCAUUUAUUACAGGAUAUAUUAGUAUACAGUUGUUUGGUUAUUACAUAUUAAUAGAAGGGUAGAACAUGAGGAUCACCCAUGUA |  |  | 234 nM | 119 nM
UUGACGGCAGGAUAUACAUGAGGAUCACCCAUGUAAAUUUUUCGUUUAACUUGAAUGUGUAGAAGGGCCAAAAC | 22.7 nM | 19.5 nM |  | 
UGUGAGUUGAUGUUAGAUAGGAGAACAUGAGGAUCACCCAUGUAGGAUAUUCAAAGACGAAGAUAGAAGAAGGACAUAGGUUUC | 17.7 nM | 21.5 nM |  | 
UGUUGUAUUACAGGAUAUCUAUUAUUUUUAUUUAGAGAAGGGUAUUCACAUGAGGAUCACCCAUGUAUAUACGAGGAAGAUGUG |  |  | 91.5 nM | 107 nM
CCUCGGUUAGGAUAUGGAUGGUCACCCUGCGGUGUACCGCUCCAGAAGGGACAUGAGGAUCACCCAUGUUACGC | 106 nM | 338 nM |  | 
CGAGGACAUGAGGAUCACCCAUGUAGCUACAAAACGCAGCGACAGGAUAUCCUCUGGUUCCCAUAGGAGAAGGGUCAAACCUUG |  |  | 29.4 nM | 47.3 nM
GGAUCCGCUUCCGCCACAUGAGGAUCACCCAUGUGUAUGAACAGAAGGGCGACCUCAAAGAGGGCGCAGGAUAUGUACUCGUAC |  |  | 78.3 nM | 48.6 nM
AUACUCAUGUAAGGAUAUGCAGCCGUUUCGGCUGCAGAAGGUACUAUAAUACAUGAGGAUCACCCAUGUCUAUAAAAUAAAGAC |  |  | 60.6 nM | 41.5 nM
AAGGAUCGAGGAUAUACAUAGAUACAGAUUCAUGUAGAACUACAUGAGGAUCACCCAUGUAGAAGGCGAUCAUA | 27.1 nM | 127 nM |  | 
GUGAAACAUGAGGAUCACCCAUGUGAGGAUAUGUUUUAGUACUGCAGACAGUACAUCUAUAGAAGGCACAAUGG | 38.9 nM | 70.7 nM |  | 
UUACUCAUGUAAGGAUAUGCAGCCGAAACGGCUGCAGAAGGUACUAAAAUACAUGAGGAUCACCCAUGUCUUUUUAUUUUAGAC |  |  | 197 nM | 129 nM
CCAAGAAUAGGAUAUACACCGUGUCAGCUUUUAUAUAUCGCACAUGAGGAUCACCCAUGUAGAAGGGUUCUCUC | 676 nM | 564 nM |  | 
AAACGCCAACAUGAGGAUCACCCAUGUUCUAGUUUAGGGUCGCAGGAUAUGACUUCGAAGCUUAGUCAGAAGGGUGAGUCCACA |  |  | 13.7 nM | 11.2 nM
GGUCCAUCAUGAGGAUAUGGCACCUUAUUGGUGCCAGAAGGCGUGUCUAUAGACAUGAGGAUCACCCAUGUAAUAAAUUGGACC |  |  | 614 nM | 49.6 nM
AAUUUACAUGAGGAUCACCCAUGUGAGGAUAUACACACAUGCUUGUUAUUGCGUGUGUGUAGAAGGCGCGUGAU | 97.3 nM | 153 nM |  | 
UAUUUAAGAGGAUAUACAUGAGGAUCACCCAUGUGUGUCUAUACGCGUGAUUUUUCAUGUAGAAGGCUUGGGUA | 160 nM | 60.5 nM |  | 
AAAACAUGAGGAUCACCCAUGUAAAGAUCGGUUAAUAAAAGUGAGGAUAUACUAAAUUUUAUAUAGUAGAAGGCACUGGGUACA |  |  | 22.9 nM | 30.1 nM
GCACGAGACUAAGGAUAUGGAGUGUCUACAUUAAACAUGAGGAUCACCCAUGUAAAGAGUACGAUUCAGAAGGUAGAGACGUGC |  |  | 51.5 nM | 23.5 nM
CCGCCAAUCGAGAAGGGCCCAUGUGCUACGUCGGCAGGAUAUCGACAUGAGGAUCACCCAUGUUGGCGAUCCUUUUUGGCGAAC | 149 nM | 108 nM |  | 
AUCAUGUAAGGAUAUCUGACAUGUGACUUCGGUCACUGUUCAGAGAAGGUACAUGAGGAUCACCCAUGUAGAAC | 76.7 nM | 78.6 nM |  | 
AACCUACAUGAGGAUCACCCAUGUGAGGAUAUAUUGGUAUGGAUGUUAUUUUGUAGAGGUAGAAGGCGCGUGAU | 15.4 nM | 15.4 nM |  | 
ACCAUUUACUAGUUUUCUAUACAUGAGGAUCACCCAUGUUUUGAGGAUAUCAGCGUGAAACACGCUGAGAAGGCAAAACAUUCG | 181 nM | 342 nM |  | 

Sequence | apparent Kd [1] | apparent Kd [2] | apparent Kd [3] | apparent Kd [4]
GGAAGACAAAGUCUUCCAAUUCGAACAUGAGGAUCACCCAUGUAGGAUAUGCUACUCAAAGAGUAGCAGAAGGACAUGUGCUUU | 37.3 nM | 164 nM |  | 
GUGGUCAGACAUGAGGAUCACCCAUGUGGAAUAAAUAACAGACAGGAUAUCUAAUAUAGGAUAUAGGAGAAGGGUCGAUUGGUG |  |  | 89 nM | 85.3 nM
UACCUGAGGCAAAGCUUUAGGUAUACAUGAGGAUCACCCAUGUAGGAUAUGGUAGGCUUUGCUUACCAGAAGGACAUGUUAAUA | 17.3 nM | 56.3 nM |  | 
UGUAUGGACAGAGGAUAUACAGAUAGGAUCUACUAUCAAACAAUCCUGACAUGAGGAUCACCCAUGUAGAAGGCUGUCCAUACU | 23.8 nM | 91.4 nM |  | 
CUAUAUAUAUGAGGAUAUCUAUAUCCAACAUGAGGAUCACCCAUGUUGAGGAUCACCCAUGUAAAGGAGAAGGCAUAUAUAUAG |  |  | 43.2 nM | 14.9 nM
AGUUUCUUGUAAGGAUAUACUAGCGAUAAGCUAGUAGAAGGUACUGUCUAUUGUAUCACUAUUUUACAUGAGGAUCACCCAUGU |  |  | 7.13 nM | 6.2 nM
CGAUAUUAUAGAGGAUAUGUUUAACAUGAGGAUCACCCAUGUGAGGUGGAAUUAAUGUAUAACUUACAGAAGGCUAUACAAUCG | 417 nM | 500 nM |  | 
UCAUUUCUGUAAGGAUAUAUAAACAUGACGAUACAUGAGGAUCACCCAUGUGUAGAAGGUACAAAUACAUAUAAUGCAAUGUUC | 14.8 nM | 12.9 nM |  | 
CUCAUGUAAGGAUAUCAGUAGUAAAAAAAUAAAAUUACUACUGAGAAGGUACAUGAGGAUCACCCAUGUCCUGG | 33.3 nM | 17.9 nM |  | 
GGUCCAUCAUGAGGAUAUGGCACCUUAUUGGUGCCAGAAGGCAUGUCUAUAGACAUGAGGAUCACCCAUGUGAUAAAUUGGACC |  |  | 523 nM | 49.9 nM
GUGUAGAUAGGAUAUGCAAGAGUCUAGCGAAGCUAGAUUCUACAUGAGGAUCACCCAUGUAGAAGGGUCUACAC | 18.3 nM | 16.1 nM |  | 
ACCAAUGCAGGAUAUACAUGAGGAUCACCCAUGUAUAACCUACAUAGGUGAUCCUCAUGUAGAAGGGCAUUGGA | 12.8 nM | 10 nM |  | 
CACGGCGUAUCAGGAUAUGUGGGUGUCUGGACAUGAGGAUCACCCAUGUAAACAGUAUUAGCCGUGCAGAAGGGAUCCGCUGUA |  |  | 39 nM | 65.2 nM
GCGUUAGUAUCACAUGUAUUACAUGAGGAUCACCCAUGUUACUAGGAUAUGUAUUAGUAUUAUCAACAGAAGGAGUAAUAACGC | 12.5 nM | 17.6 nM |  | 
GUCAGCUCGUGAGGAUAUACAACACUGCUUCGGCAGUGUAUUAAGAUCACAUGAGGAUCACCCAUGUAGAAGGAACGAGCUGAU | 7.52 nM | 24.2 nM |  | 
GGUACUCAAAGAGUACCAAUACGAACAUGAGGAUCACCCAUGUAGGAUAUGUUUUCGCCGGAGUAUCAGAAGGACAUGUGCCUA | 10.9 nM | 9.15 nM |  | 
UUCUUGGCAGGAUAUGCUCUCUUAGACAUGAGGAUCACCCAUGUGUUCAUUCUUUCUUUUGCAGAAGGGCCUUAAU | 56.5 nM | 69.9 nM |  | 
AUAGGUUAAGGAGGAUAUAGAGGGAGACGUACACAUGAGGAUCACCCAUGUAUUUAAUUAGUUUACUAGAAGGCUUAUGAUUGU |  |  | 65.5 nM | 101 nM
GAGCUAUGAGGAUAUGCAUAGAUACGGAUUCGUGUAGUACUACAUGAGGAUCACCCAUGUAGAAGGCGUGGCUG | 18.5 nM | 20.5 nM |  | 
GCUGGGUCAGGAUAUACAAGAUCGAAAGAUCAAAGAUUCGUACAUGAGGAUCACCCAUGUAGAAGGGACUGGGC | 23.4 nM | 31.7 nM |  | 
GCCAGUUAUGUAGGAUAUGCGAAGCGAGCCUGAGCAGAAGGACAUGAGGAUCACCCAUGUAUUGCGGUUUGAGUACUGAUCGCU | 27.9 nM | 107 nM |  | 
AGCUGGUGACAGCAUCGAGCAAAACAUGAGGAUCACCCAUGUAGAAGGCUGUACGGUUACCGUACAGAGGAUAUACAUAGCUCG | 7.15 nM | 10 nM |  | 
AUCCUGCGAGGAUAUACAUAGUUUUUUUCGUUUUGACUCGAACAUGAGGAUCACCCAUGUAGAAGGUGCUUCAC | 59.5 nM | 56 nM |  | 
ACUAUAUAUGAGAAGGUGAAGUGGAAACAUGAGGAUCACCCAUGUAAUACGAAGCGUAUUUUUAUCAAGGAUAUCAUAUAUAGA |  |  | 10.2 nM | 8.02 nM
CCUCCACAUGAGGAUCACCCAUGUCAGGAUAUCGUGUGUGCGUUUUCGGUCUUUCGCGCGAGAAGGGACGACUG | 30.2 nM | 33 nM |  | 
AGCCUGCUGCGAGGAUAUCAACUAAAGGGUCCGAUUUCCGAGCGGAACAUGAGGAUCACCCAUGUUGAGAAGGCGCGAGUAUAG | 25.6 nM | 182 nM |  | 
CUGUUGUGGUACUGCAUGGCUUGGAGAGAAGGGUGAUUCACAUGAGGAUCACCCAUGUAGGACUUACAGGAUAUUUCCGGGUCU |  |  | 62.6 nM | 100 nM
